Assay results pooled from the literature.
Target: Serine/threonine-protein kinase 33 (STK33, Homo sapiens, UniProt Q9BYT3)

SMILES	assay	conditions	remaining binding [%]
c1cncc(-c2cccc(Nc3nccc(NC4CCCCC4)n3)c2)c1	binding, competition with immobilised ligand	10 µM	44
CC1=C(C#N)[C@@H](c2ccc3[nH]nc(C)c3c2)C(C#N)=C(c2ccc(Cl)cc2)N1	cell-free assay, competition with immobilised ligand	1 µM	90.9
COc1ncc2cc3ccccc3nc2c1C#N	cell-free assay, competition with immobilised ligand	5 µM	91
CCCCN(CCCC)C(=O)CN1C[C@@H](c2cc(OC)c3c(c2)OCO3)[C@H](C(=O)O)[C@H]1CC(C)(C)CCC	cell-free assay, competition with immobilised ligand	1 µM	100
CN(C)c1ncc(F)c(-c2cnn3ncccc23)n1	binding	1 µM	100
O=C(c1ccc(Nc2ncc(Cl)c(-c3cc4ccccc4s3)n2)cc1)N1CCC(N2CCCC2)CC1	binding, competition with immobilised ligand	1 µM	38
C[C@@H]1CCN(c2nccc(-c3cnn4ncccc34)n2)C1	binding	1 µM	88
CN([C@@H]1CCc2c(CC(=O)O)c3ccccc3n2C1)S(=O)(=O)c1ccc(F)cc1	cell-free assay, competition with immobilised ligand	1 µM	100
Cc1cnn2ncc(-c3ccnc(N(C)C)n3)c2c1	binding	1 µM	100
CC1=C(C#N)C(c2ccc3c(c2)c(NC(=O)c2ccccc2C)nn3C)C(C#N)=C(C)N1	cell-free assay, competition with immobilised ligand	1 µM	100
CN(C)c1nccc(-c2cnn3ncccc23)n1	binding	1 µM	75
CCN1CCN(Cc2ccc(C(=O)Nc3ccc(C)c(Oc4ccc5c(c4)CC(=O)N5)c3)cc2C(F)(F)F)CC1	binding, competition with immobilised ligand	1 µM	100
COc1ccnn2ncc(-c3ccnc(N(C)C)n3)c12	binding	1 µM	99
COc1cnc(Nc2cccc(S(N)(=O)=O)c2)nc1N1CCN(c2ccccc2)C(=O)C1	binding, competition with immobilised ligand	1 µM	93
O=C(Nc1c[nH]nc1C(=O)NC1CCNCC1)c1cc(F)cc(F)c1	binding, competition with immobilised ligand	1 µM	100
Nc1ncc2c(n1)-c1c([nH]c3ccc(C#CC4CC4)cc13)CCCC2	binding, competition with immobilised ligand	1 µM	100
CN(c1ccnc(CNc2nc(Nc3ccc4c(c3)CC(=O)N4)ncc2C(F)(F)F)n1)S(C)(=O)=O	cell-free assay, competition with immobilised ligand	1 µM	15
CN(c1nccc(-c2cnn3ncccc23)n1)C1CC1	binding	1 µM	100
CO[C@@H](C)c1c(Nc2ccc([C@H](N(C)C(=O)C3CCS(=O)(=O)CC3)C(F)(F)F)cc2)cnc2cc(Cl)nn12	cell-free assay, competition with immobilised ligand	1 µM	51
O=C(c1ccc(Nc2nccc(-c3cc4ccccc4s3)n2)cc1)N1CCC(N2CCCC2)CC1	binding, competition with immobilised ligand	1 µM	100
O=C(NCc1ncc(C(F)(F)F)cc1Cl)c1ccc2c(c1)C1(CCS(=O)(=O)CC1)[C@H](C1CC1)N2S(=O)(=O)c1ccc(F)cc1	cell-free assay, competition with immobilised ligand	1 µM	100
N[C@@H]1CCN(c2nccc(-c3cnn4ncccc34)n2)C1	binding	1 µM	100
O=C(NCCCN1CCOCC1)c1ccc(Nc2ncc(Cl)c(-c3ccc(Cl)s3)n2)cc1	binding, competition with immobilised ligand	1 µM	68
